Measured values from different studies.
Each line is one published result; the experiments were not run side by side.
Target: Serine/threonine-protein kinase TNNI3K (TNNI3K, Homo sapiens, UniProt Q59H18)
Residues used in one study (Q59H18 1-835): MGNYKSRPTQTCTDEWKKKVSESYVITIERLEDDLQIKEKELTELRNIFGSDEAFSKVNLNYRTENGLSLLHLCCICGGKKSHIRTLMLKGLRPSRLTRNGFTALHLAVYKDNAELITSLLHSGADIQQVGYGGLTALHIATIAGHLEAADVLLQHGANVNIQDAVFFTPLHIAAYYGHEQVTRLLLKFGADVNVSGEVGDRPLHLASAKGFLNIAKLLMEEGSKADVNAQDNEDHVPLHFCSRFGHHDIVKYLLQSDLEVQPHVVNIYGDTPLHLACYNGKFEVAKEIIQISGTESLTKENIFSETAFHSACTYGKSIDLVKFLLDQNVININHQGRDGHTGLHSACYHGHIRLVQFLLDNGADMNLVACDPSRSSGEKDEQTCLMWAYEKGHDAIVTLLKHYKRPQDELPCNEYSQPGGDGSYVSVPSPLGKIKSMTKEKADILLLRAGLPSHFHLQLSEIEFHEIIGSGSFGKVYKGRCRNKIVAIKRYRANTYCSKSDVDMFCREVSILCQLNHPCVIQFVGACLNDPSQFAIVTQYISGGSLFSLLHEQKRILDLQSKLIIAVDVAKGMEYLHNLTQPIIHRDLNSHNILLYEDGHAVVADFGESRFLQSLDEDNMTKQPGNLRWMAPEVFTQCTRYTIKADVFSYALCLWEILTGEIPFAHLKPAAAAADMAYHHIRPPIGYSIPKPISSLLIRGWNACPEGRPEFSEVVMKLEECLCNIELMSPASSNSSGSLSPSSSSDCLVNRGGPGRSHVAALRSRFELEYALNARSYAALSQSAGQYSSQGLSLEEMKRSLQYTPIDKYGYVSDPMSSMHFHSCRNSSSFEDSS

Structure (SMILES)	test	conditions	remaining binding [%]
CCCCN(CCCC)C(=O)CN1C[C@H](c2cc(OC)c3c(c2)OCO3)[C@@H](C(=O)O)[C@@H]1CC(C)(C)CCC	cell-free assay, competition with immobilised ligand	1 µM	100
C=CC(=O)N1CCC(C(=O)NCC(=O)N2CCN(c3nc(-c4cnc(N)nc4C(F)F)nc(N4CCOCC4)n3)CC2)CC1	binding, competition with immobilised ligand	1 µM	100
COc1ccc2cc(OCC3(C(=O)O)CN(C(=O)c4ccc(F)cc4)C3)ccc2c1	cell-free assay, competition with immobilised ligand	1 µM	100
F[C@@H]1CCN(c2nccc(-c3cnn4ncccc34)n2)C1	binding	1 µM	100
Cc1nc(N2CC[C@@H](O)C2)ncc1-c1cc(C(F)(F)F)cc2[nH]ncc12	cell-free assay, competition with immobilised ligand	1 µM	87
c1cnn2ncc(-c3ccnc(N4CCC45COC5)n3)c2c1	binding	1 µM	100
Cc1noc([C@H]2C[C@@H](c3ccc(C(F)(F)F)cc3)CN(C(=O)N3CCS(=O)(=O)C3)C2)n1	cell-free assay, competition with immobilised ligand	1 µM	100
CNC(=O)[C@@H]1CC[C@@H](n2c(-c3ccc4cnccc4c3)nc3ccc(C(=O)NCc4cccc(C(N)=O)c4)cc32)C1	binding, competition with immobilised ligand	1 µM	100
CN(c1nccc(-c2cnn3ncccc23)n1)C1CC1	binding	1 µM	84
FC(F)(F)Oc1cccc(-c2cnc3ccc(-c4ccncc4)nn23)c1	binding, competition with immobilised ligand	5 µM	91
O=C(NCCCN1CCOCC1)c1ccc(Nc2ncc(Cl)c(-c3ccc(Cl)s3)n2)cc1	binding, competition with immobilised ligand	1 µM	78
Cc1nc(C2CCN(C(=O)c3ccc(OC(F)(F)F)cc3N)CC2)c2ncc(N3CCN(C)CC3)cc2n1	cell-free assay, competition with immobilised ligand	1 µM	100
N[C@H]1CCN(c2nccc(-c3cnn4ncccc34)n2)C1	binding	1 µM	100
CS(=O)(=O)N1CCCC(NC(=O)[C@H](CCC2CCCCC2)NC(=O)c2ccc(CNc3ncnc4c3nnn4-c3ccccc3)cc2)C1 (stereo partly shown)	cell-free assay, competition with immobilised ligand	0.1 µM	63
COc1cnc(Nc2cccc(S(N)(=O)=O)c2)nc1N1CCN(c2ccccc2)CC1	binding, competition with immobilised ligand	1 µM	96
C[C@@H]1CCN(c2nccc(-c3cnn4ncccc34)n2)C1	binding	1 µM	100
CCOC(=O)c1cc2cc(-c3cc(C(=O)NCc4ccc(C(=O)O)cc4)nn3C)ccc2[nH]1	cell-free assay, competition with immobilised ligand	0.1 µM	100
O=C(Nc1c[nH]nc1C(=O)NC1CCNCC1)c1cc(F)cc(F)c1	binding, competition with immobilised ligand	1 µM	95
O=C(c1ccc(Nc2nccc(-c3cc4ccccc4s3)n2)cc1)N1CCC(N2CCCC2)CC1	binding, competition with immobilised ligand	1 µM	71
CN(CCCC(F)(F)F)c1nccc(-c2cnn3ncccc23)n1	binding	1 µM	100
Cc1cnc(Nc2ccc(C(=O)N3CCC(N4CCCC4)CC3)cc2)nc1-c1cc2ccccc2s1	binding, competition with immobilised ligand	1 µM	31
CN(C)c1nccc(-c2cnn3ncccc23)n1	binding	1 µM	100
